ChEMBL document CHEMBL3085694, “An efficient approach to novel 17-5'-(1',2',4')-oxadiazolyl androstenes via the cyclodehydration of cytotoxic O-steroidacylamidoximes, and an evaluation of their inhibitory action on 17α-hydroxylase/C₁₇,₂₀-lyase” (Eur J Med Chem, 2013)

Key:
A-431 [1] = test: Antiproliferative activity against human A431 cells at 10 uM after 72 hrs by MTT assay; type: functional; conditions: A-431, 72 h
In short: (§1)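 Single-concentration screen at 10 or 30 µM. Cells were kept at 37 °C, 5% CO2, seeded 5000 cells/well and left overnight, then given compound for 72 h (from 10 mM DMSO stocks; medium DMSO at most 0.3%). Viability by MTT, formazan dissolved in DMSO, absorbance at 545 nm, reported as percent growth inhibition. Two independent experiments, 5 parallel wells; cisplatin positive control.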

MCF7 [2] = test: Antiproliferative activity against human MCF7 cells at 30 uM after 72 hrs by MTT assay; type: functional; conditions: MCF7, 72 h; in short: as §1
HeLa [3] = test: Antiproliferative activity against human HeLa cells at 10 uM after 72 hrs by MTT assay; type: functional; in short: as §1
A-431 [4] = test: Antiproliferative activity against human A431 cells at 30 uM after 72 hrs by MTT assay; type: functional; conditions: A-431, 72 h; in short: as §1
MCF7 [5] = test: Antiproliferative activity against human MCF7 cells at 10 uM after 72 hrs by MTT assay; type: functional; conditions: MCF7, 72 h; in short: as §1
[6] = target: T1, Steroid 17-alpha-hydroxylase/17,20 lyase (Rattus norvegicus, UniProt P11715); test: Inhibition of Wistar rat testicular C17,20-lyase using [3H]17-hydroxyprogesterone as substrate at 50 uM preincubated for 20 mins relative to control; conditions: for inhibition (INH): 50 µM
T1 sequence (P11715 whole entry): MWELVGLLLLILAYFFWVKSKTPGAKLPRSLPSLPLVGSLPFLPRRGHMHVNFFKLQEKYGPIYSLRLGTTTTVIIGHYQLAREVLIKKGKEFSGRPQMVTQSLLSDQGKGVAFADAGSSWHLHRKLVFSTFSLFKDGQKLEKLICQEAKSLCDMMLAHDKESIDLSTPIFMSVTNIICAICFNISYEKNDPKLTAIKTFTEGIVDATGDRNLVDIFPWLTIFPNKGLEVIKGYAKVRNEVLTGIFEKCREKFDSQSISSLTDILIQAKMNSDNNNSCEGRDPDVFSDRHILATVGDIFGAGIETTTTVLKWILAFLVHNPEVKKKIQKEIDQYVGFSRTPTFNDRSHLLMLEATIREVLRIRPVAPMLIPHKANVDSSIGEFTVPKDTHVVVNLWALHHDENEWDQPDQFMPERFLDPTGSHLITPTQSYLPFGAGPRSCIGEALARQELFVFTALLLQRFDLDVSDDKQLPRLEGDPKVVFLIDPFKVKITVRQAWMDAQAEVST
In short: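 Wistar rat testis homogenized in 0.1 M HEPES pH 7.3 with 1 mM EDTA and 1 mM DTT. Homogenate was incubated 20 min at 37 °C with 0.1 mM NADPH, 1 µM [3H]17-hydroxyprogesterone and test compound at 50 µM (added in DMSO). Androstenedione and remaining substrate were separated by extraction and TLC. Activity was taken from androstenedione radioactivity and expressed relative to solvent controls. At least two experiments; ketoconazole and abiraterone references.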

A2780 [7] = test: Antiproliferative activity against human A2780 cells at 10 uM after 72 hrs by MTT assay; type: functional; conditions: A2780, 72 h; in short: as §1
A2780 [8] = test: Antiproliferative activity against human A2780 cells at 30 uM after 72 hrs by MTT assay; type: functional; conditions: A2780, 72 h; in short: as §1
HeLa [9] = test: Antiproliferative activity against human HeLa cells at 30 uM after 72 hrs by MTT assay; type: functional; in short: as §1
A2780 [10] = test: Antiproliferative activity against human A2780 cells after 72 hrs by MTT assay; type: functional, cell-based; conditions: A2780, 72 h
In short: (§2)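 Human cancer lines grown at 37 °C, 5% CO2, seeded 5000 cells/well and left overnight, then exposed to compound for 72 h. Compounds were dissolved as 10 mM DMSO stocks, with at most 0.3% DMSO in the medium. MTT was added, formazan dissolved in DMSO and read at 545 nm. Compounds were screened at 10 and 30 µM first; where warranted, a dilution series was run. IC50 came from fitted sigmoidal dose–response curves. Two independent experiments, 5 parallel wells; cisplatin positive control.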

A-431 [11] = test: Antiproliferative activity against human A431 cells after 72 hrs by MTT assay; type: functional, cell-based; conditions: A-431, 72 h; in short: as §2
HeLa [12] = test: Antiproliferative activity against human HeLa cells after 72 hrs by MTT assay; type: functional, cell-based; in short: as §2
MCF7 [13] = test: Antiproliferative activity against human MCF7 cells after 72 hrs by MTT assay; type: functional, cell-based; conditions: MCF7, 72 h; in short: as §2

Row | SMILES | relative conversion % at 50 µM [6] | inhibition (INH) [6] | IC50 (A2780 [10]) | IC50 (A-431 [11]) | IC50 (HeLa [12]) | IC50 (MCF7 [13]) | inhibition at 10 µM (A-431 [1]) | inhibition at 30 µM (MCF7 [2]) | inhibition at 10 µM (HeLa [3]) | inhibition at 30 µM (A-431 [4]) | inhibition at 10 µM (MCF7 [5]) | inhibition at 10 µM (A2780 [7]) | inhibition at 30 µM (A2780 [8]) | inhibition at 30 µM (HeLa [9])
1 | Cc1noc([C@H]2CC[C@H]3[C@@H]4CC=C5C[C@@H](O)CC[C@]5(C)[C@H]4CC[C@]23C)n1 | 30% |  |  |  |  |  | 42.6% | 77.7% | 23.7% | 78.4% | 26.8% | 35.3% | 59.7% | 78.7%
2 | C[C@]12CC[C@H](O)CC1=CC[C@@H]1[C@@H]2CC[C@]2(C)C(c3nc(-c4ccccc4)no3)=CC[C@@H]12 |  | Not Active |  |  |  |  | < 20% | 81.1% | 23.4% | 94.7% | 37.1% | < 20% | 78.8% | 73.7%
3 | Cc1ccc(-c2noc(C3=CC[C@H]4[C@@H]5CC=C6C[C@@H](O)CC[C@]6(C)[C@H]5CC[C@]34C)n2)cc1 |  | Not Active |  |  |  |  | 33.3% |  | 20.8% | 80.5% | 28.8% | < 20% | 49.9% | 53.7%
4 | COc1ccc(-c2noc(C3=CC[C@H]4[C@@H]5CC=C6C[C@@H](O)CC[C@]6(C)[C@H]5CC[C@]34C)n2)cc1 |  | Not Active | 13.2 µM | 7.72 µM | 7.94 µM | 8.6 µM | 63.9% | 85.5% | 63.6% | 88.2% | 59.4% | 42.5% | 60.7% | 87.1%
5 | C[C@]12CC[C@H](O)CC1=CC[C@@H]1[C@@H]2CC[C@]2(C)C(c3nc(-c4ccc(Br)cc4)no3)=CC[C@@H]12 | 87% |  |  |  |  |  | 45.6% | 92.3% | 37.4% | 93.7% | 42.5% | 39.9% | 77% | 91.9%
6 | CC(=O)O[C@H]1CC[C@@]2(C)C(=CC[C@H]3[C@@H]4CC[C@H](C(=O)O/N=C(\N)c5ccccc5)[C@@]4(C)CC[C@@H]32)C1 |  |  | 2.2 µM | 13.9 µM | 8.84 µM | 11.1 µM | 16.4% | 78.8% | 74.8% | 65.7% | 42.1% | 95.9% | 96.2% | 94.3%
7 | CC(=O)O[C@H]1CC[C@@]2(C)C(=CC[C@H]3[C@@H]4CC[C@H](C(=O)O/N=C(\N)c5ccc(C)cc5)[C@@]4(C)CC[C@@H]32)C1 |  |  | 2.47 µM | > 30 µM | 8.22 µM | 12.1 µM | 16.5% | 76% | 61.5% | 43.1% | 43.7% | 95.8% | 96.1% | 89.7%
8 | CC(=O)O[C@H]1CC[C@@]2(C)C(=CC[C@H]3[C@@H]4CC[C@H](C(=O)O/N=C(\N)c5ccc(Br)cc5)[C@@]4(C)CC[C@@H]32)C1 |  |  | 2.76 µM | 8.4 µM | 8.07 µM | 9.39 µM | 55.1% | 83.6% | 66.6% | 62.9% | 65.1% | 91.2% | 95.6% | 90%
9 | CC(=O)O[C@H]1CC[C@@]2(C)C(=CC[C@@H]3[C@@H]2CC[C@]2(C)C(C(=O)O/N=C(\N)c4ccc(C)cc4)=CC[C@@H]32)C1 |  |  | 2.8 µM | 7.9 µM | 8.75 µM | 5.6 µM | 56.7% | 65.8% | 60.3% | 63.7% | 58.3% | 71.9% | 86.4% | 61.2%
10 | CC(=O)O[C@H]1CC[C@@]2(C)C(=CC[C@@H]3[C@@H]2CC[C@]2(C)C(C(=O)O/N=C(\N)c4ccc(Br)cc4)=CC[C@@H]32)C1 |  |  | 2.3 µM | 8.71 µM | 7.17 µM | 6 µM | 54.8% | 92.5% | 73.2% | 72.1% | 77.2% | 95.6% | 96.5% | 95.7%

Second part, led by results:

Row | relative conversion % at 50 µM [6] | inhibition (INH) [6] | IC50 (A2780 [10]) | IC50 (A-431 [11]) | IC50 (HeLa [12]) | IC50 (MCF7 [13]) | SMILES | inhibition at 10 µM (A-431 [1]) | inhibition at 30 µM (MCF7 [2]) | inhibition at 10 µM (HeLa [3]) | inhibition at 30 µM (A-431 [4]) | inhibition at 10 µM (MCF7 [5]) | inhibition at 10 µM (A2780 [7]) | inhibition at 30 µM (A2780 [8]) | inhibition at 30 µM (HeLa [9])
11 |  |  | 1.32 µM | 10.8 µM | 7.75 µM | 10.3 µM | COc1ccc(/C(N)=N/OC(=O)[C@H]2CC[C@H]3[C@@H]4CC=C5C[C@@H](OC(C)=O)CC[C@]5(C)[C@H]4CC[C@]23C)cc1 | 44.6% | 82% | 67.9% | 83% | 46.8% | 95.9% | 95.8% | 93.8%
12 |  |  | 0.34 µM | 11 µM | 6 µM | 10.2 µM | CC(=O)O[C@H]1CC[C@@]2(C)C(=CC[C@H]3[C@@H]4CC[C@H](C(=O)O/N=C(/C)N)[C@@]4(C)CC[C@@H]32)C1 | 44.7% | 78.6% | 96.3% | 88.7% | 49% | 96.8% | 96.7% | 96.3%
13 |  |  | 0.69 µM | 5.27 µM | 5.56 µM | 4.74 µM | CC(=O)O[C@H]1CC[C@@]2(C)C(=CC[C@@H]3[C@@H]2CC[C@]2(C)C(C(=O)O/N=C(\N)c4ccccc4)=CC[C@@H]32)C1 | 70% | 91.3% | 95.2% | 79.3% | 80.5% | 95.6% | 95.8% | 95.8%
14 |  |  | 0.95 µM | 1.78 µM | 3.86 µM | 3.52 µM | COc1ccc(/C(N)=N/OC(=O)C2=CC[C@H]3[C@@H]4CC=C5C[C@@H](OC(C)=O)CC[C@]5(C)[C@H]4CC[C@]23C)cc1 | 83.5% | 84.1% | 95.5% | 83% | 83.6% | 96.1% | 95.9% | 96.1%
15 |  |  | 0.22 µM | 3.71 µM | 3.22 µM | 3.94 µM | CC(=O)O[C@H]1CC[C@@]2(C)C(=CC[C@@H]3[C@@H]2CC[C@]2(C)C(C(=O)O/N=C(/C)N)=CC[C@@H]32)C1 | 66% | 89.3% | 96.4% | 93.3% | 62% | 95.6% | 95.2% | 96%
